{"source": "ChEMBL document CHEMBL4725242", "about": "“Discovery of GS-9688 (Selgantolimod) as a Potent and Selective Oral Toll-Like Receptor 8 Agonist for the Treatment of Chronic Hepatitis B” (J Med Chem, 2020)", "key": {"[1]": {"target": "Toll-like receptor 4 (Homo sapiens) (UniProt O00206)", "sequence (O00206 whole entry)": "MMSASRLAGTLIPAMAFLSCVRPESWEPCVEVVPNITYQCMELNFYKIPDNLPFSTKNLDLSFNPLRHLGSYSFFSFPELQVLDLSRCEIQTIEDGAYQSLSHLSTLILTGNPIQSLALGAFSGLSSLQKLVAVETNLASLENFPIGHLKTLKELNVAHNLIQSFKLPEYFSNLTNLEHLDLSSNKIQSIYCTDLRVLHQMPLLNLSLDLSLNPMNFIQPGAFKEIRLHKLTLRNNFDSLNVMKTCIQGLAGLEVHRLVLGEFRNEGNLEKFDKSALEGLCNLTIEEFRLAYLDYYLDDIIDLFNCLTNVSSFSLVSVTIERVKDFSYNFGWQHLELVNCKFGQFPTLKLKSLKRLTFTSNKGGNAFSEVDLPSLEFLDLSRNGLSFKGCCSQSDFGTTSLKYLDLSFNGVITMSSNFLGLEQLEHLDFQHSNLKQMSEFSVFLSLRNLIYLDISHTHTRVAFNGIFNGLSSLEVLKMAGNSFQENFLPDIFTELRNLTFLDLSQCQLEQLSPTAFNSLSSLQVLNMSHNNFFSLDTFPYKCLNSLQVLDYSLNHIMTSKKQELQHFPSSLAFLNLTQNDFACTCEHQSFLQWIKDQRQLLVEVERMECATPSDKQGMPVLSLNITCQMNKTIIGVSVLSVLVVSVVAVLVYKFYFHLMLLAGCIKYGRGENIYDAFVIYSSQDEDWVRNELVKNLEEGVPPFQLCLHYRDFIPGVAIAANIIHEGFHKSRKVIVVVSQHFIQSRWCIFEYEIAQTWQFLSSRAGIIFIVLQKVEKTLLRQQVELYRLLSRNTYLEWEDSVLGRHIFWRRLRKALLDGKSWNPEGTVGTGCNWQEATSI", "assay": "Agonist activity at human TLR4 expressed in HEK293 cells assessed as increase in NF-kappaB activation up to 10 uM incubated for 24 hrs by quanti-blue SEAP reporter gene assay", "type": "cell-based", "conditions": "dose microM <=10, time 24.0 hrs", "in_short": "(§1)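 HEK293 cells stably expressing individual human TLRs or other innate immune receptors, used as reporter gene assays. Minimum effective concentration defined as the level giving a 3-fold rise over background.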"}, "[2]": {"assay": "Cytotoxicity against human MT4 cells assessed as reduction in cell viability measured after 4 to 5 days by celltiter-glo assay", "type": "cell-based", "conditions": "time 4-5 day"}, "[3]": {"target": "T1, Nucleotide-binding oligomerization domain-containing protein 1 (Homo sapiens) (UniProt Q9Y239)", "T1 sequence (whole entry)": "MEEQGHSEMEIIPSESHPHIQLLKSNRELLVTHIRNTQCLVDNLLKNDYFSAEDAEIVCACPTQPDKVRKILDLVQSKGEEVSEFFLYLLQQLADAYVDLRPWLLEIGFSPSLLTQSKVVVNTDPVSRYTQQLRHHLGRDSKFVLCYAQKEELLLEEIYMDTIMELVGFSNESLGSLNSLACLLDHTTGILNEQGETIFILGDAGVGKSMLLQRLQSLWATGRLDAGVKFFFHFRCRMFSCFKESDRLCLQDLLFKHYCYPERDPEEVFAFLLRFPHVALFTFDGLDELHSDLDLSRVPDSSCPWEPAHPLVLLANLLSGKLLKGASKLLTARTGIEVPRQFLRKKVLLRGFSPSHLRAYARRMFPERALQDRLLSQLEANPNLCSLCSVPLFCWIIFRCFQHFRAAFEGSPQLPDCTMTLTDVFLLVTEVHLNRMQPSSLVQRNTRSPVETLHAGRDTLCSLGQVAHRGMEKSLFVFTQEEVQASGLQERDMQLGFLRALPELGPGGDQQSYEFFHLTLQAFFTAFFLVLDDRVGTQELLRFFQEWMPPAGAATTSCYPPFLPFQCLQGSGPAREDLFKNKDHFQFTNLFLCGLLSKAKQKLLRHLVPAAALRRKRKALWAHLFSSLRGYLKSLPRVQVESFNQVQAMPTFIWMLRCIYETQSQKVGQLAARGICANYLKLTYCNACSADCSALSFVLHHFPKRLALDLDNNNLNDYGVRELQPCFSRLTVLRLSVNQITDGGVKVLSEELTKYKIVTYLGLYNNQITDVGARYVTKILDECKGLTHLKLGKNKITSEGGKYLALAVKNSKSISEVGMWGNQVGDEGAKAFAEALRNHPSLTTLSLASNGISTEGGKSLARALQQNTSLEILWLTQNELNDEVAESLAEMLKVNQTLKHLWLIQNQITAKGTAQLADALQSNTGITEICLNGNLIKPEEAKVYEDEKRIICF", "assay": "Agonist activity at human NOD1 expressed in HEK293 cells assessed as increase in NF-kappaB activation up to 10 uM incubated for 24 hrs by quanti-blue SEAP reporter gene assay", "type": "cell-based", "conditions": "dose microM <=10, time 24.0 hrs", "in_short": "as §1"}, "[4]": {"assay": "Clearance in Sprague-Dawley rat at 1 mg/kg, iv administered as 30 mins infusion by HPLC-MS analysis", "type": "ADME, organism-based", "conditions": "in vivo", "in_short": "(§2)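 30-min intravenous infusion: Sprague Dawley rats 1 mg/kg, beagle dogs 0.25 mg/kg, cynomolgus monkeys 0.1 mg/kg; n = 3 per species, reported as mean ± SD.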"}, "[5]": {"target": "Nucleotide-binding oligomerization domain-containing protein 2 (Homo sapiens) (UniProt Q9HC29)", "sequence (Q9HC29 whole entry, the tested form may be a part)": "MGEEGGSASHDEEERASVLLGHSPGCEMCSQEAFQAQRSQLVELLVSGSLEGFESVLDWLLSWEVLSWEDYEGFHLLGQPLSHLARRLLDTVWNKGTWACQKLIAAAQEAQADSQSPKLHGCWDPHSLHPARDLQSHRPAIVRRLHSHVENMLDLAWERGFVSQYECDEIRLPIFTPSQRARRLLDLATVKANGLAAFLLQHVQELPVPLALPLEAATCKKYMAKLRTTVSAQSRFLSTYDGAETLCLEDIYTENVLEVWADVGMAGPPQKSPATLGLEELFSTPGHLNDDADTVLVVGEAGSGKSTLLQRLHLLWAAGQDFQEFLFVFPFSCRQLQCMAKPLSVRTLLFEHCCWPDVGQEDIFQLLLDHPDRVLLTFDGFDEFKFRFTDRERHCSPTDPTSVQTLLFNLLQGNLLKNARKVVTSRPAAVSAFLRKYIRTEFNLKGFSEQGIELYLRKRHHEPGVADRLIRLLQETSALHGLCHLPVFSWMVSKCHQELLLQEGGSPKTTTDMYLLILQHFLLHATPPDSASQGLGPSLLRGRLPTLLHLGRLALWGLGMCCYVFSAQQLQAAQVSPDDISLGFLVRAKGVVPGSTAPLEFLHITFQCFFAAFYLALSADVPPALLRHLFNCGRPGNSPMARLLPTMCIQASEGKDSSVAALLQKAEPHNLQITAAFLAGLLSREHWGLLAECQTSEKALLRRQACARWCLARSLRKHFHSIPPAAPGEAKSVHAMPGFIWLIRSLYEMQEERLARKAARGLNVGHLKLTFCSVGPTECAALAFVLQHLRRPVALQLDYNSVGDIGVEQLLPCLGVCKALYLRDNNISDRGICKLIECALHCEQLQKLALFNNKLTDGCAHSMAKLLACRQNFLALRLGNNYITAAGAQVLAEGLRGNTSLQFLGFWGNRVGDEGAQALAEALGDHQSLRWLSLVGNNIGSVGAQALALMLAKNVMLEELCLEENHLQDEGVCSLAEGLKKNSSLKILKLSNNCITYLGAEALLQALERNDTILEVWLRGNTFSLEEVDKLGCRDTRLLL", "assay": "Agonist activity at human NOD2 expressed in HEK293 cells assessed as increase in NF-kappaB activation up to 10 uM incubated for 24 hrs by quanti-blue SEAP reporter gene assay", "type": "cell-based", "conditions": "dose microM <=10, time 24.0 hrs", "in_short": "as §1"}, "[6]": {"assay": "Half life in cynomolgus monkey at 0.1 mg/kg, iv administered as 30 mins infusion by HPLC-MS analysis", "type": "ADME, organism-based, Macaca fascicularis", "conditions": "in vivo", "in_short": "as §2"}, "[7]": {"assay": "Drug excretion in bile duct-cannulated Sprague-Dawley rat bile", "type": "ADME", "conditions": "in vivo"}, "[8]": {"target": "T2, Toll-like receptor 9 (Homo sapiens) (UniProt Q9NR96)", "T2 sequence (whole entry)": "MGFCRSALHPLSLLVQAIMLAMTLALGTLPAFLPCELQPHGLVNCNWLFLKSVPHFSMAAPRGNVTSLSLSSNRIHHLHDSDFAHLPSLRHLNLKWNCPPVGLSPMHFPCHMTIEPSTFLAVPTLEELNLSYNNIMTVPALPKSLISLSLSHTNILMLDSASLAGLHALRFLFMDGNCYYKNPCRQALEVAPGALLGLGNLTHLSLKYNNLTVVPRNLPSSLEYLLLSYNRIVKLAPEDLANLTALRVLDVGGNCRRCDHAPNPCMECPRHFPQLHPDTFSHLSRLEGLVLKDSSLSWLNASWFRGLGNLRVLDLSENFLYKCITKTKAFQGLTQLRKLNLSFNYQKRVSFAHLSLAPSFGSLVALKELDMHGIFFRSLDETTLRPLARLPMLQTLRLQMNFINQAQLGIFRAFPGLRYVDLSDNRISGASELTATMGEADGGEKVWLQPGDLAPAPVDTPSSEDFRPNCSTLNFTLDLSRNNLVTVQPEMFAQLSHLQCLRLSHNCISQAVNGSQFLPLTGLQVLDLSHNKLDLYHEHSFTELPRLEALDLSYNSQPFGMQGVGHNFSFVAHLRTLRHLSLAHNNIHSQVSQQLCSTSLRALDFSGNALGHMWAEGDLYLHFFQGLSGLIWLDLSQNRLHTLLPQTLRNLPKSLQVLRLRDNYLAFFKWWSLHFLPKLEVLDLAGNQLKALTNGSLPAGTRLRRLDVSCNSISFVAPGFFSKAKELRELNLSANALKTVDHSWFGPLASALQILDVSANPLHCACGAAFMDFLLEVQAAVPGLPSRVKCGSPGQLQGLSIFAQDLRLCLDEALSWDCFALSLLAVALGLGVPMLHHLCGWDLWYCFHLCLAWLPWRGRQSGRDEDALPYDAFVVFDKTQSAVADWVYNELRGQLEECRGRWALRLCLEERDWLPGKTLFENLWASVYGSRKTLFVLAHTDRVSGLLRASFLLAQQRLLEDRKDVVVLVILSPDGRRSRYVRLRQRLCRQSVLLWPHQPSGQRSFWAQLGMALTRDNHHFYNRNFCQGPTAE", "assay": "Agonist activity at human TLR9 expressed in HEK293 cells assessed as increase in NF-kappaB activation up to 10 uM incubated for 18 hrs by quanti-blue SEAP reporter gene assay", "type": "cell-based", "conditions": "dose microM <=10, time […]", "in_short": "as §1"}, "[9]": {"assay": "Volume of distribution at steady state in cynomolgus monkey at 0.1 mg/kg, iv administered as 30 mins infusion by HPLC-MS analysis", "type": "ADME, organism-based, Macaca fascicularis", "conditions": "in vivo, read-out: Vdss", "in_short": "as §2"}, "[10]": {"assay": "Immunomodulatory activity in human primary hepatocytes infected with HBV assessed as stimulation of CD8+T cell response to virus by measuring decrease in HBV DNA production treated with media from PBMC stimulated with 10 nM compound for 10 days relative to control", "type": "functional", "design": "scale not given: the % may be the effect or the level left", "conditions": "time 10 day"}, "[11]": {"assay": "Apparent permeability across basolateral to apical side in human Caco2 cells measured after 1 to 2 hrs by LC-MS/MS analysis", "conditions": "Caco-2"}}, "note": "Calls of active or inactive are those of the source.", "data": [{"smiles": "CCCC[C@](C)(CO)Nc1nc(N)nc2cc(F)cnc12", "note": "[SELGANTOLIMOD]", "values": [{"measurement": "Activity", "setting": "[1]", "value": "inactive"}, {"measurement": "CC50", "setting": "[2]", "value": 17, "unit": "µM"}, {"measurement": "Activity", "setting": "[3]", "value": "inactive"}, {"measurement": "clearance", "setting": "[4]", "value": 30, "unit": "mL/min/kg"}, {"measurement": "Activity", "setting": "[5]", "value": "inactive"}, {"measurement": "half-life", "setting": "[6]", "value": 40.2, "unit": "min"}, {"measurement": "Drug excretion", "setting": "[7]", "value": "Active"}, {"measurement": "Activity", "setting": "[8]", "value": "inactive"}, {"measurement": "Vd", "setting": "[9]", "value": 2.1, "unit": "L/kg"}, {"measurement": "Activity", "setting": "[10]", "value": ">50", "unit": "%"}, {"measurement": "Papp B→A", "setting": "[11]", "value": 11, "unit": "×10⁻⁶ cm/s"}]}]}
